Assay type in all cases: functional
Holding throughout (conditions): Human alphaherpesvirus 1, Vero

In assay [1] the test system is Human alphaherpesvirus 1. Kind of assay: Antiviral activity against HSV1 infected in african green monkey Vero cells assessed as inhibition of plaque formation at 5 ug/mL after 1 hr relative to control. Summed up:
(§1)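 Plaque reduction in Vero cells (DMEM, 10% FBS, pH 7.2–7.4). Virus–compound mixture inoculated onto monolayer for 1 h adsorption. Overlay of DMEM with 2% agarose, incubated at 37 °C until plaques formed. Fixed with 10% formalin for 2 h and stained with crystal violet. % inhibition = (untreated count − treated count)/untreated count × 100.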

The subject of assay [2] is Human alphaherpesvirus 1. The assay can be described thus: Antiviral activity against HSV1 infected in african green monkey Vero cells assessed as inhibition of plaque formation at 2 ug/mL after 1 hr relative to control. The method in brief: as §1
The subject of assay [3] is Human alphaherpesvirus 1. Kind of assay: Antiviral activity against HSV1 infected in african green monkey Vero cells assessed as reduction of plaque formation at 30 ug/mL pretreated 2 hrs before infection measured after 1 hr by adsorption assay relative to control. The method in brief:
(§2)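 Adsorption format. Vero cells seeded at 10⁵ cells/ml and grown 2 days at 37 °C. Compound in supplement-free medium coincubated with cells for 2 h at 4 °C, then washed three times. HSV-1 at 10⁴ PFU/well added to pretreated cells for 1 h. Agarose–DMEM overlay, 37 °C until plaques, formalin fix and crystal violet stain. % plaque reduction calculated against untreated infected cells.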

The subject of assay [4] is Human alphaherpesvirus 1. Kind of assay: Antiviral activity against HSV1 infected in african green monkey Vero cells assessed as reduction of plaque formation at 40 ug/mL treated 1 hr after infection measured after 1 hr by replication assay relative to control. The method in brief:
(§3)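 Replication format. Vero cells seeded at 10⁵ cells/ml and grown 2 days at 37 °C. Infected with HSV-1 at 10⁴ PFU/well for 1 h at 37 °C, then unadsorbed virus washed off three times with supplement-free medium. Plaques formed, fixed, stained and counted. % reduction calculated against infected control wells.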

The test system of assay [5] is Human alphaherpesvirus 1. The assay can be described thus: Antiviral activity against HSV1 infected in african green monkey Vero cells assessed as reduction of plaque formation at 30 ug/mL pretreated 1 hr before infection measured after 1 hr by virucidal assay relative to control. Summed up:
(§4)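 Virucidal format. 10⁷ PFU HSV-1 in serum-free DMEM mixed with compound for 1 h. Mixture serially diluted 10-fold three times, and each dilution applied to Vero monolayers (10⁵ cells/ml, grown 2 days) for 1 h. DMEM overlay added, incubated at 37 °C, fixed and stained. % plaque reduction calculated against virus not pretreated with compound.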

The test system of assay [6] is Human alphaherpesvirus 1. Kind of assay: Antiviral activity against HSV1 infected in african green monkey Vero cells assessed as reduction of plaque formation at 30 ug/mL treated 1 hr after infection measured after 1 hr by replication assay relative to control. The method in brief:
as §3

The test system of assay [7] is Human alphaherpesvirus 1. The assay can be described thus: Antiviral activity against HSV1 infected in african green monkey Vero cells assessed as reduction of plaque formation at 40 ug/mL pretreated 2 hrs before infection measured after 1 hr by adsorption assay relative to control. Summed up: as §2
The subject of assay [8] is Human alphaherpesvirus 1. Kind of assay: Antiviral activity against HSV1 infected in african green monkey Vero cells assessed as reduction of plaque formation at 20 ug/mL pretreated 2 hrs before infection measured after 1 hr by adsorption assay relative to control. The method in brief: as §2
Assay [9] has as its system Human alphaherpesvirus 1. The assay can be described thus: Antiviral activity against HSV1 infected in african green monkey Vero cells assessed as reduction of plaque formation at 20 ug/mL pretreated 1 hr before infection measured after 1 hr by virucidal assay relative to control. The method in brief: as §4
The subject of assay [10] is Human alphaherpesvirus 1. Kind of assay: Antiviral activity against HSV1 infected in african green monkey Vero cells assessed as reduction of plaque formation at 20 ug/mL treated 1 hr after infection measured after 1 hr by replication assay relative to control. Summed up: as §3

As a reminder, the inhibition is the relative decrease from the control value, in per cent.

For `COc1ccc(C2C(=O)C(c3ccc4c(c3)CCCC4)N=C3SCC(=O)N32)cc1OC` (stereo not given), the inhibition at 5 µg/mL with Human alphaherpesvirus 1 [1] was determined as 0%. The inhibition at 2 µg/mL in the assay on Human alphaherpesvirus 1 [2] came out at 0%.
Turning to `COc1ccc(C2NC(SC(C(C)=O)C(C)=O)=NC(c3ccc4c(c3)CCCC4)C2=O)cc1OC` (stereo not given), the inhibition at 5 µg/mL in the assay with Human alphaherpesvirus 1 [1] came out at 95%. Besides, the inhibition at 30 µg/mL in the assay on Human alphaherpesvirus 1 [3] worked out at 0%; in the assay on Human alphaherpesvirus 1 [5] it was 28%; in the assay with Human alphaherpesvirus 1 [6] it was 0%. In addition, the inhibition at 40 µg/mL with Human alphaherpesvirus 1 [4] and in the assay on Human alphaherpesvirus 1 [7] was 0% in each case. For the same compound, in the assay with Human alphaherpesvirus 1 [2], the inhibition at 2 µg/mL stood at 90%.
Regarding `COc1ccc(C2OC2C(=O)c2ccc3c(c2)CCCC3)cc1OC` (stereo not given), in the assay with Human alphaherpesvirus 1 [1], the inhibition at 5 µg/mL was 57%. In the assay on Human alphaherpesvirus 1 [2], the inhibition at 2 µg/mL came to 24%.
Turning to `Cc1ccc(C2C(O)C(c3ccc4c(c3)CCCC4)=NN2c2ccccc2)cc1` (stereo not given), the inhibition at 5 µg/mL with Human alphaherpesvirus 1 [1] worked out at 76%. The inhibition at 2 µg/mL in the assay on Human alphaherpesvirus 1 [2] was 76%.
For `COc1ccc(C2C(=O)C(c3ccc4c(c3)CCCC4)N=C3SC(C(C)=O)=C(C)N32)cc1OC` (stereo not given), in the assay on Human alphaherpesvirus 1 [1], the inhibition at 5 µg/mL turned out to be 14%. For the same compound, in the assay with Human alphaherpesvirus 1 [2], the inhibition at 2 µg/mL came to 0%.
Turning to `COc1ccc(C2C(=O)C(c3ccc4c(c3)CCCC4)N=C3SC(C)C(=O)N32)cc1OC` (stereo not given), the values for the inhibition at 20 µg/mL in the assay with Human alphaherpesvirus 1 [8], with Human alphaherpesvirus 1 [9] and in the assay with Human alphaherpesvirus 1 [10] were 0%, 92% and 60%, respectively. Also, the inhibition at 5 µg/mL in the assay with Human alphaherpesvirus 1 [1] was found to be 100%. In addition, the inhibition at 30 µg/mL with Human alphaherpesvirus 1 [3] was 0%; in the assay on Human alphaherpesvirus 1 [5] it was 95%; in the assay with Human alphaherpesvirus 1 [6], 80%. For the same compound, the inhibition at 2 µg/mL in the assay with Human alphaherpesvirus 1 [2] was 90%.
Turning to `COc1ccc(C2C(=O)C(c3ccc4c(c3)CCCC4)N=c3s/c(=C/c4ccc(Cl)cc4)c(=O)n32)cc1OC` (stereo not given), the inhibition at 5 µg/mL in the assay with Human alphaherpesvirus 1 [1] was found to be 0%. Also, the inhibition at 2 µg/mL with Human alphaherpesvirus 1 [2] was found to be 0%.
Consider `Cc1ccc(C2OC2C(=O)c2ccc3c(c2)CCCC3)cc1` (stereo not given), for which the inhibition at 5 µg/mL with Human alphaherpesvirus 1 [1] worked out at 0%. Also, the inhibition at 2 µg/mL in the assay with Human alphaherpesvirus 1 [2] came to 0%.
Consider `O=C(c1ccc2c(c1)CCCC2)C1OC1c1ccc(Br)cc1` (stereo not given), for which the inhibition at 5 µg/mL in the assay with Human alphaherpesvirus 1 [1] came out at 18%. Further, the inhibition at 2 µg/mL in the assay on Human alphaherpesvirus 1 [2] was determined as 30%.
`Cc1ccc(-c2cc(-c3ccc4c(c3)CCCC4)nn2-c2ccccc2)cc1`: the inhibition at 5 µg/mL with Human alphaherpesvirus 1 [1] turned out to be 26%. Moreover, the inhibition at 2 µg/mL with Human alphaherpesvirus 1 [2] worked out at 3%.
With `Cc1ccc(C2NC(=S)NC(c3ccc4c(c3)CCCC4)C2=O)cc1` (stereo not given), in the assay with Human alphaherpesvirus 1 [1], the inhibition at 5 µg/mL turned out to be 66%. The inhibition at 2 µg/mL with Human alphaherpesvirus 1 [2] is 0%.
Regarding `COc1ccc(C2NC(=S)NC(c3ccc4c(c3)CCCC4)C2=O)cc1OC` (stereo not given), the inhibition at 5 µg/mL in the assay on Human alphaherpesvirus 1 [1] was 54%. For the same compound, the inhibition at 2 µg/mL in the assay on Human alphaherpesvirus 1 [2] was found to be 27%.
`O=C(c1ccc2c(c1)CCCC2)C1OC(c2ccc(Br)cc2)C(C(=O)c2ccc3c(c2)CCCC3)OC1c1ccc(Br)cc1` (stereo not given): the inhibition at 5 µg/mL with Human alphaherpesvirus 1 [1] turned out to be 0%. In addition, the inhibition at 2 µg/mL in the assay on Human alphaherpesvirus 1 [2] came to 0%.
Consider `COc1ccc(C2C(=O)C(c3ccc4c(c3)CCCC4)N=C3SCCC(=O)N32)cc1OC` (stereo not given), for which, in the assay with Human alphaherpesvirus 1 [1], the inhibition at 5 µg/mL was found to be 30%. The inhibition at 2 µg/mL with Human alphaherpesvirus 1 [2] turned out to be 3%.
For `COc1ccc(C2NC(=O)NC(c3ccc4c(c3)CCCC4)C2=O)cc1OC` (stereo not given), the inhibition at 5 µg/mL in the assay on Human alphaherpesvirus 1 [1] came to 21%. Further, the inhibition at 2 µg/mL with Human alphaherpesvirus 1 [2] came to 33%.
Turning to `Cc1ccc(C2NC(=N)NC(c3ccc4c(c3)CCCC4)C2=O)cc1` (stereo not given), the inhibition at 5 µg/mL in the assay on Human alphaherpesvirus 1 [1] is 0%. In addition, the inhibition at 2 µg/mL with Human alphaherpesvirus 1 [2] worked out at 4%.
Take `CCOC(=O)SC1=NC(c2ccc3c(c2)CCCC3)C(=O)C(c2ccc(OC)c(OC)c2)N1` (stereo not given): the inhibition at 5 µg/mL in the assay with Human alphaherpesvirus 1 [1] amounted to 19%. In addition, the inhibition at 2 µg/mL in the assay on Human alphaherpesvirus 1 [2] worked out at 61%.

The values are drawn from ChEMBL document CHEMBL1157040, “Anti-HSV-1 activity and mechanism of action of some new synthesized substituted pyrimidine, thiopyrimidine and thiazolopyrimidine derivatives” (2010).
